pIC50: −log10 of the molar value. Activity calls are given as the source filed them.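 How the source made its calls: active means inhibition of 30% or more at any tested concentration; inactive means the rest.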

Chain of Leucine aminopeptidase (Plasmodium falciparum (isolate 3D7)) (Q8IL11 whole entry, looked up): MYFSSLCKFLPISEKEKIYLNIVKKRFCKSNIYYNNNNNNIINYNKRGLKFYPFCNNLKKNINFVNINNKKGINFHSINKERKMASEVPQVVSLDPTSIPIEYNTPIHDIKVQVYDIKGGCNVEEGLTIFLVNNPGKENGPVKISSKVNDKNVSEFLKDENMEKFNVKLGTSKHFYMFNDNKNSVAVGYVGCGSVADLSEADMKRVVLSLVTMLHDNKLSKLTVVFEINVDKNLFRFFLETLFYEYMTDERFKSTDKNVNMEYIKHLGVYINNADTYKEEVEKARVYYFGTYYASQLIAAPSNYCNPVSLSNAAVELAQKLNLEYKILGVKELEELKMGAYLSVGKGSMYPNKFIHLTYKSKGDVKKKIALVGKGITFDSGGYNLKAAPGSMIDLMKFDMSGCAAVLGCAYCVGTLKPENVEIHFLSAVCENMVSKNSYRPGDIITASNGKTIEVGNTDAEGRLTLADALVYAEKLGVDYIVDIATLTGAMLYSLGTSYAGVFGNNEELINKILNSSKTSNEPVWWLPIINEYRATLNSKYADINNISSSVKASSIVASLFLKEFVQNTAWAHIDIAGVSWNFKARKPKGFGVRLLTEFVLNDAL

The target of one assay is Leucine aminopeptidase (Plasmodium falciparum (isolate 3D7)) (UniProt Q8IL11). The experiment in a line: PFM17LAP inhibitors, dose response, selectivity assay for PFM1AAP inhibitor project, biochemical, QFRET, H-Leu-NHMec substrate, set 3 (AID 624164). The following applies: purified rPFM17LAP, H-Leu-NHMec fluorogenic cleavage. The procedure, abridged:
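System: purified recombinant P. falciparum M17 leucine aminopeptidase (rPFM17LAP). Input: enzyme 5 µg/mL. Also added: H-Leu-NHMec 0.1 mM. Dosing: ten twofold doses from 100 µM, 2% DMSO. Incubation: enzyme reaction with compound, 90 min at room temperature. Technique: fluorescence of released NHMec, excitation 370 nm, emission 460 nm. Benchmarks: no-enzyme background wells.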
Take `O=C(NCc1ccccc1F)C1CCN(S(=O)(=O)c2ccc(Cl)s2)CC1`: the pIC50 was 4.30. On the same count and under the same terms, as for `O=C(NCc1ccc(F)cc1)C1CCN(S(=O)(=O)c2ccc(Cl)s2)CC1`, the figure is 4.36; as for `O=C(NCc1ccc2c(c1)OCO2)C1CCN(S(=O)(=O)c2ccc(Br)s2)CC1`, 4.79. The same measure, in the same setting: as for `O=C(NCc1cccc(F)c1)C1CCN(S(=O)(=O)c2ccc(Br)s2)CC1`, the figure is 4.61.

In the case of `O=C(NCc1ccccc1F)C1CCN(S(=O)(=O)c2ccc(Br)cc2)CC1`, the pIC50 is 4.08. On the same count and under the same terms, in the case of `O=C(NCc1ccccc1F)C1CCN(S(=O)(=O)c2ccc(Br)s2)CC1` it was 4.55; in that of `O=C(NCc1ccc2c(c1)OCO2)C1CCN(S(=O)(=O)c2ccc(Cl)s2)CC1`, 4.45. On the same count and under the same terms, in the case of `O=C(NCc1ccc(F)cc1)C1CCN(S(=O)(=O)c2ccc(Br)s2)CC1` it was 4.35.

For the molecule `O=C(NCc1cccc(F)c1)C1CCN(S(=O)(=O)c2ccc(Br)cc2)CC1`, the pIC50 was 4.30.

As to `O=C(NCc1cccc(F)c1)C1CCN(S(=O)(=O)c2ccc(Cl)s2)CC1`, the pIC50 was 4.30.

Still in this assay, the particulars now being: purified rPFM17LAP, H-Leu-NHMec fluorogenic cleavage; at 50 µM (top of the series).
Take `O=C(NCc1ccc2c(c1)OCO2)C1CCN(S(=O)(=O)c2sccc2Br)CC1`: the inhibition result is “inactive”.

The same assay, now with this note: purified rPFM17LAP, H-Leu-NHMec fluorogenic cleavage; at 100 µM (top of the series).
Take `O=C(NCc1cccc(F)c1)C1CCN(S(=O)(=O)c2sccc2Br)CC1`: the inhibition result is “inactive”.

Consider `O=C(NCc1ccc(F)cc1)C1CCN(S(=O)(=O)c2ccc(Br)cc2)CC1`, for which the inhibition result is “inactive”. Still for that read-out and setting: as for `O=C(NCc1ccc(F)cc1)C1CCN(S(=O)(=O)c2sccc2Br)CC1`, the entry is “inactive”. On the same count and under the same terms, as for `O=C(NCc1ccc2c(c1)OCO2)C1CCN(S(=O)(=O)c2ccc(Br)cc2)CC1`, the entry is “inactive”; as for `O=C(NCc1ccccc1F)C1CCN(S(=O)(=O)c2sccc2Br)CC1`, “inactive”; as for `O=C(NCc1ccccc1F)C1CCN(S(=O)(=O)c2cc(Br)c(Br)s2)CC1`, “inactive”. The same measure, in the same setting: in the case of `O=C(Nc1ccc2c(c1)OCO2)C1CCN(S(=O)(=O)c2sccc2Br)CC1` it was “inactive”.

For `O=C(NCCc1ccc2c(c1)OCO2)C1CCN(S(=O)(=O)c2cc(Br)c(Br)s2)CC1`, the inhibition result is “inactive”. Same read-out and setting: in the case of `O=C(Nc1ccc2c(c1)OCO2)C1CCN(S(=O)(=O)c2ccc(Br)cc2)CC1` it was “inactive”; in that of `O=C(NCCc1ccc2c(c1)OCO2)C1CCN(S(=O)(=O)c2ccc(Cl)s2)CC1`, “inactive”. Still for that read-out and setting: as for `O=C(NCc1ccc(F)cc1)C1CCN(S(=O)(=O)c2cc(Br)c(Br)s2)CC1`, the entry is “inactive”; as for `O=C(NCCc1ccc2c(c1)OCO2)C1CCN(S(=O)(=O)c2ccc(Br)cc2)CC1`, “inactive”. On the same count and under the same terms, as for `O=C(Nc1ccc2c(c1)OCO2)C1CCN(S(=O)(=O)c2ccc(Cl)s2)CC1`, the entry is “inactive”; as for `O=C(NCc1ccc2c(c1)OCO2)C1CCN(S(=O)(=O)c2cc(Br)c(Br)s2)CC1`, “inactive”.

In the case of `O=C(NCCc1ccc2c(c1)OCO2)C1CCN(S(=O)(=O)c2ccc(Br)s2)CC1`, the inhibition result was “inactive”.

Consider `O=C(Nc1ccc2c(c1)OCO2)C1CCN(S(=O)(=O)c2ccc(Br)s2)CC1`, for which the inhibition result is “inactive”. In the case of `O=C(Nc1ccc2c(c1)OCO2)C1CCN(S(=O)(=O)c2cc(Br)c(Br)s2)CC1`, the inhibition entry is “inactive”. The same measure, in the same setting: in the case of `O=C(NCCc1ccc2c(c1)OCO2)C1CCN(S(=O)(=O)c2sccc2Br)CC1` it was “inactive”. Still for that read-out and setting: in the case of `O=C(NCc1cccc(F)c1)C1CCN(S(=O)(=O)c2cc(Br)c(Br)s2)CC1` it was “inactive”.

Source of the values: PubChem BioAssay AID624164 (Southern Research Specialized Biocontainment Screening …, 2012).
